The values below come from the array DNA melting data of Ke et al. (doi:10.1101/2024.01.08.574731).

Series [1] can be described thus: melting temperature; fluorescence melt of hairpins on a sequencing array, two-state fit, raised by 9.35 °C to match UV melts. The settings on record: sodium 0.088 M. The procedure, abridged: (§1)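 Bootstrapped two-state fits yielded melting temperature and folding enthalpy for library hairpins. Cy3 fluorescence, with annealed Cy3 and quencher oligos, was imaged on a sequenced MiSeq flow cell in 50 mM Na-HEPES pH 8.0, 25 mM NaCl in 2.5 °C steps up to 60 °C, and normalised to pre-quench Cy3 and to control constructs. Four replicates were combined by inverse variance, and fitted temperatures were raised by 9.35 °C to match UV melts.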

Series [2] in a line: folding enthalpy; higher = less favourable; fluorescence melt of hairpins on a sequencing array, two-state fit. The settings on record: sodium 0.088 M. The procedure, abridged: as §1

On to GCACAACGAAAGTTTTGC (((.(((....))).))), for which the Tm in series [1] amounted to 46.9 °C. In addition, the folding enthalpy in series [2] was -37.7 kcal/mol.

As to GCACAAGAAATTGTGC ((((((....)))))), in series [1], the Tm was 57.3 °C. Also, in series [2], the folding enthalpy was -36 kcal/mol.

On to GCACAAGGAAACTTATGC (((.(((....))).))), for which the Tm in series [1] was 29.4 °C. In addition, the folding enthalpy in series [2] was -18.7 kcal/mol.

In the case of GCACAAGGAAACTTGCGC ((.((((....)))).)), in series [1], the Tm worked out at 48.4 °C. In series [2], the folding enthalpy is -37.9 kcal/mol.

With GCACACCCGAAAGGGTGC (((..(((....)))))), in series [1], the Tm came to 38.6 °C. Further, the folding enthalpy in series [2] was -5.94 kcal/mol.

As to GCACACGAAAGTGATTGC ((((((....)))..))), the Tm in series [1] turned out to be 39.8 °C. Further, the folding enthalpy in series [2] is -18.5 kcal/mol.

On to GCACACGAAAGTGTTGC ((((((....))).))), for which, in series [1], the Tm stood at 53.8 °C. In series [2], the folding enthalpy was -32.5 kcal/mol.

In the case of GCACACGGAAACGCATGC (((..((....))..))), the Tm in series [1] is 26.4 °C. The folding enthalpy in series [2] was -12.7 kcal/mol.

With GCACACGGAAACGCGTGC ((((.((....)).)))), in series [1], the Tm is 57 °C. Besides, the folding enthalpy in series [2] is -47.3 kcal/mol.

For the sequence GCACACGGAAACGTGCGC ((.((((....)))).)), in series [1], the Tm came to 60.5 °C. The folding enthalpy in series [2] was -42.2 kcal/mol.

With GCACAGCGAAAGCAGGGC ((.(.((....)).).)), in series [1], the Tm was 62.5 °C. In addition, the folding enthalpy in series [2] is -25.8 kcal/mol.

In the case of GCACAGCGAAAGCCGGGC ((.(.((....)).).)), the Tm in series [1] was 55.7 °C. For the same sequence, the folding enthalpy in series [2] was -22.4 kcal/mol.

For GCACAGCGAAAGCCTTGC (((..((....))..))), the Tm in series [1] turned out to be 39 °C. Besides, the folding enthalpy in series [2] is -8.82 kcal/mol.

Take GCACAGCGAAAGCGATGC (((..((....))..))): in series [1], the Tm is 51.6 °C. In addition, in series [2], the folding enthalpy was -15.8 kcal/mol.

Turning to GCACAGCGAAAGCTAAGC ((..(((....)))..)), in series [1], the Tm amounted to 40.4 °C. Further, the folding enthalpy in series [2] is -12.1 kcal/mol.

For the sequence GCACAGCGAAAGCTCAGC ((..(((....)))..)), the Tm in series [1] worked out at 33.9 °C. Moreover, the folding enthalpy in series [2] is -10.5 kcal/mol.

With GCACAGCGAAAGCTCTGC (((.(((....))).))), the Tm in series [1] stood at 40.6 °C. Further, in series [2], the folding enthalpy was -25.6 kcal/mol.

As to GCACATACGAAAGTATGC (((..(((....)))))), the Tm in series [1] turned out to be 35.4 °C. Besides, the folding enthalpy in series [2] is -9.91 kcal/mol.

For GCACATCGAAAGATTTGC (((.(((....))).))), the Tm in series [1] turned out to be 45.2 °C. Also, the folding enthalpy in series [2] was -36.1 kcal/mol.

As to GCACCAGGAAACTGATGC (((.(((....))).))), the Tm in series [1] was determined as 45 °C. Besides, the folding enthalpy in series [2] was -28.6 kcal/mol.

For GCACCCGAAAGGGATTGC ((((((....)))..))), the Tm in series [1] was found to be 42.3 °C. Further, the folding enthalpy in series [2] was -18 kcal/mol.

Consider GCACCCGAAAGGGCTTGC ((((((....)))..))), for which the Tm in series [1] was found to be 46.6 °C. Moreover, the folding enthalpy in series [2] is -14.9 kcal/mol.

Consider GCACCCGAAAGGGGATGC ((((((....)))..))), for which the Tm in series [1] worked out at 50.8 °C. For the same sequence, the folding enthalpy in series [2] was -19.6 kcal/mol.

With GCACCCGGAAACGAGCGC ((.(.((....)).).)), the Tm in series [1] came to 34.7 °C. Moreover, the folding enthalpy in series [2] is -29.2 kcal/mol.

GCACCCGGAAACGGACGC ((..(((....)))..)): the Tm in series [1] is 38.7 °C. The folding enthalpy in series [2] is -19.6 kcal/mol.

For GCACCGACGAAAGTCTGC (((..(((....)))))), the Tm in series [1] is 35.3 °C. In series [2], the folding enthalpy was -16.7 kcal/mol.

Regarding GCACCGCGAAAGCCATGC (((..((....))..))), the Tm in series [1] came to 28.6 °C. Further, the folding enthalpy in series [2] was -9.79 kcal/mol.

GCACCGCGAAAGCGTAGC ((..(((....)))..)): the Tm in series [1] is 41.2 °C. Also, in series [2], the folding enthalpy is -12.3 kcal/mol.

For the sequence GCACCGCGAAAGCGTGGC ((..(((....)))..)), the Tm in series [1] was 56.1 °C. Moreover, the folding enthalpy in series [2] is -16.5 kcal/mol.

As for GCACCGCGAAAGCGTTGC (((.(((....))).))), the Tm in series [1] is 56.3 °C. The folding enthalpy in series [2] is -42.6 kcal/mol.

For the sequence GCACCGCGAAAGCTATGC (((..((....))..))), the Tm in series [1] stood at 31.1 °C. In addition, the folding enthalpy in series [2] was -12.8 kcal/mol.

With GCACCGCGAAAGCTGTGC ((((.((....)).)))), the Tm in series [1] worked out at 66.2 °C. The folding enthalpy in series [2] is -32.1 kcal/mol.

For the sequence GCACCGGGAAACCGGCGC ((.((((....)))).)), the Tm in series [1] came out at 59.6 °C. In addition, the folding enthalpy in series [2] is -41.3 kcal/mol.

For the sequence GCACCGGGAAACTGGTGC (((((.(....).))))), in series [1], the Tm came to 61.2 °C. Further, in series [2], the folding enthalpy was -41 kcal/mol.

With GCACCTGCGAAAGCATGC (((..(((....)))))), the Tm in series [1] was 33.6 °C. For the same sequence, the folding enthalpy in series [2] was -9.15 kcal/mol.

As to GCACCTGGAAACAGACGC ((..(((....)))..)), in series [1], the Tm came to 29.2 °C. In addition, in series [2], the folding enthalpy was -15.3 kcal/mol.
